Data reported in the EternaBench riboswitch data.

Test system: MS2 coat protein
Assay: apparent Kd, MS2 coat protein; higher = weaker binding; RNA-MaP array; FMN 200 µM where present
Procedure, shortened: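 Binding was read on Illumina sequencing-chip clusters where stalled E. coli RNA polymerase had transcribed each design. A titration of SNAP-549-labelled MS2 coat protein began at 0.7 or 1.5 nM and doubled to 3 µM, once without ligand and once with constant ligand, in 100 mM Tris-HCl pH 7.5, 80 mM KCl, 4 mM MgCl2, BSA, DTT, yeast tRNA and Tween-20. The apparent Kd is the median of filtered per-cluster binding-curve fits, based on green signal normalised to red-channel RNA signal and control-cluster median Fmax.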

[1] = designed as: OFF switch for flavin mononucleotide, no ligand
[2] = ligand present: flavin mononucleotide, designed as: OFF switch for flavin mononucleotide
[3] = designed as: ON switch for flavin mononucleotide, no ligand
[4] = ligand present: flavin mononucleotide, designed as: ON switch for flavin mononucleotide

Sequence | apparent Kd [1] [nM] | apparent Kd [2] [nM] | apparent Kd [3] [nM] | apparent Kd [4] [nM]
ACCUCACAUGAGGAUCACCCAUGUCAGGAUAUACAAACCGUGUAAAGACACGGUCGUAGUAGAAGGGACUAUGG | 68 | 18.7 | – | –
ACCUCACAUGAGGAUCACCCAUGUCAGGAUAUACCCAAAGCUGCGAAAAUAUCCAGCUGUAGAAGGGACAGGCU | 13.9 | 16.1 | – | –
ACCUCACAUGAGGAUCACCCAUGUCAGGAUAUUCAAACAGGCGAAACUCCGCCUUCUCGAAGAAGGGACAUUAA | 15.9 | 64.5 | – | –
ACCUCACAUGAGGAUCACCCAUGUUAGGAUAUCUCGACACUCCGCGGGCGGUAGCGUCAGAGAAGGAACGUGCU | 29.1 | 24.9 | – | –
ACCUGCCGUGGCACGGUAGUACCGGAGGAUAUCCGCGUCGGUCAUGACAUGAGGAUCACCCAUGUGGAGAAGGCUGGUUUGUCC | 11.9 | 24.8 | – | –
ACCUUACAUGAGGAUCACCCAUGUUAGGAUAUCUCGCCUGCGCUAACAAAGCGCAGGCAGAGAAGGGACGCGGG | 28.5 | 31.8 | – | –
ACGAAGAUACAGAAGGGUAAAUUAGUUAAUUAUAAUUUGGUUAUGCACUACAGGAUAUGUUAUACAUGAGGAUCACCCAUGUUC | – | – | 18.2 | 13.7
ACGACGAAAGUCGAACGAUGUAGCAGAAGGACAUGAGGAUCACCCAUGUCAGCUGUAACAGCCAUGUAGGAUAUGCUACAUCGG | 4.37 | 5.85 | – | –
ACGACGAAAGUCGAACGAUGUAGCAGAAGGACAUGAGGAUCACCCAUGUCAGCUGUGAAAACCAUGUAGGAUAUGCUACAUCGA | 38.5 | 291 | – | –
ACGACGAAAGUCGAACGAUGUAGCAGAAGGACAUGAGGAUCACCCAUGUCAGCUGUGCAAAACAUGUAGGAUAUGCUACAUCGA | 6.14 | 11.3 | – | –
ACGCACGGAGGAUAUACAUGAGGAUCACCCAUGUCGGUGUAUUUUCGGCCAAAAUUUUGUAGAAGGCUGUCGUG | 222 | 526 | – | –
ACGCAGCUGGGUGAGGAUAUCGGUGGUACUACAUGAGGAUCACCCAUGUCCGAAGCUCGGACCUCCGAGAAGGCGCCCGGCUGCG | – | – | 284 | 31.4
ACGCGAUGGGAGAAGGUACUUUAAAAUAUUUUCACAUGAGGAUCACCCAUGUAAGGAUAUCCCAUCGUUAAAUAUUAUACAGCA | 6.49 | 5.24 | – | –
ACGGAACAUGAGGAUCACCCAUGUAUCUGAGAUAAGGUCUCGCAGGAUAUUCAGAGAAGCCUAUCGGAGAAGGGUGACACCAAA | – | – | 38.4 | 15.5
ACGGUGGUCACAGGAUAUCCGGCACGCGUGCCCGGAGAAGGGUGACUCAGAACCACAUGAGGAUCACCCAUGUGCCUUGCCGUA | – | – | 186 | 37.1
ACGUCUUAGUAGAAGGGACAUCGGCUGGUAAGCAUCAUCUCCUUCUCACAUGAGGAUCACCCAUGUCAGGAUAUACUAAGAUAC | 12.9 | 38.7 | – | –
ACGUGUAAGCAGAAGGGUUAGCACAUGAGGAUCACCCAUGUAACAGUGGACAGGAUAUGCGCUCAUGUUGGAUAGGGCCUUCCC | – | – | 302 | 67.6
ACGUUAAUUCGAGGAUAUCGGUGAUAUAUAUUACGAGAAGGCGAUAAUUGUGAUAAACUUAUAGACAUGAGGAUCACCCAUGUA | – | – | 42.1 | 38.2
ACUAGAUGAGGAUAUGCAUAUUUUCGUGUUCUUCUAGAUUAACAUGAGGAUCACCCAUGUAGAAGGCGUCUGGU | 30.7 | 62 | – | –

Sequence | apparent Kd [1] [nM] | apparent Kd [2] [nM] | apparent Kd [3] [nM] | apparent Kd [4] [nM]
ACUAGAUGAGGAUAUGCAUGUUUUCGUGUUCUUCUAGAUUAACAUGAGGAUCACCCAUGUAGAAGGCGUCAUAU | 48.4 | 134 | – | –
ACUCAGUCAGGAUAUCGUUAAUUUAAUUGUUUGUAUUAGUUCGAGAAGGGACAUGAGGAUCACCCAUGUACUCA | 31.7 | 87.4 | – | –
ACUGACAUGAGGAUCACCCAUGUCUUGAAUAGGUCAAAUUCACAGGAUAUGCACGAGGACAGAGUGCAGAAGGGUGAUGCAAUG | – | – | 47.7 | 11.7
ACUGACAUGAGGAUCACCCAUGUCUUGGAUAGGCCAAAUUCACAGGAUAUGCAUGAGGAAAGAGUGCAGAAGGGUGAUGCAAUG | – | – | 43.6 | 23.9
ACUGACAUGAGGAUCACCCAUGUCUUGGAUAGGCCAAAUUCACAGGAUAUGCAUGAGGACAGCGUGCAGAAGGGUGAUGCAAUG | – | – | 54.6 | 25.5
ACUGUCCGAGAGAAGGGAACAUGAGGAUCACCCAUGUUACCUCACCUGGUGACGGAACUCCAAGUUCAGGAUAUCUCGAGCGGC | 4.85 | 5.98 | – | –
ACUUAUGAAGGAUAUACUAGCGACAUGCGCUCAACACGCGCACAUGAGGAUCACCCAUGUAGAAGGUCAAACAU | 23.1 | 22.1 | – | –
ACUUCACAUGAGGAUCACCCAUGUCAGGCCGGACUAGGAUAUUAUCAUGCAGCGUAACCGUAAGAAGGAGUUGGAU | – | – | 88.3 | 187
ACUUGACAUGAGGAUCACCCAUGUCAGGAUAUAGUAGGACAAAUAAAUAAAAGUUCUACUAGAAGGGACGUGGG | 21.6 | 22.4 | – | –
ACUUGACAUGAGGAUCACCCAUGUCAGGAUAUAGUAGGACAAAUAAAUAAAAGUUCUACUAGAAGGGACUUGGG | 25.1 | 45.3 | – | –
ACUUGUAAGUAGAAGGUAGUCAUUAUAUUAAUCAUGUAAACAUGAGGAUCACCCAUGUAGAGUACUAAGGAUAUACAUCGAUAG | – | 9.91 | – | –
ACUUGUUAUUUAAUCAUUGAAUUGUAGGAUAUACUUACAUGAGGAUCACCCAUGUUAACAUGGAUGUAGAAGGACAUCUCAUUU | 98.9 | 55.1 | – | –
AGAAAACAUGAGGAUCACCCAUGUAAGGAUAUGCUAAGGGUGGCUUCGGCCACCCAAUGCAGAAGGUACAAAUA | 49.6 | 59.7 | – | –
AGAAAACAUGAGGAUCACCCAUGUGAGGAUAUCGAUGUCCAAGGCCGGGUGCGGGACUCGAGAAGGCACUUGGA | 76.9 | 32.3 | – | –
AGAAAACAUGAGGAUCACCCAUGUGAGGAUAUCGAUGUCCAAGGGUGGGUGCGGGACUCGAGAAGGCACUUGGA | 80.6 | 137 | – | –
AGAAAACAUGAGGAUCACCCAUGUGAGGAUAUCGAUGUCCAAGUCCGGGUGCGGGACUCGAGAAGGCACUUGGG | 55.9 | 55 | – | –
AGAAACUACGAGAAGGACAUAUAAUUCUUCAGAUACAUGAGGAUCACCCAUGUAGGAUAUCGUAGUUUCAGGAUCGUGAGAUCA | 5.95 | 10.3 | – | –
AGAAACUACGAGAAGGACAUGAAAAGUGCCGCAAACAUGAGGAUCACCCAUGUAGGAUAUCGUAGUUUCAGGAUCGUGAGAUCA | 15.8 | 108 | – | –
AGAAACUACGAGAAGGACAUGUGGUCCAAAAUAAACAUGAGGAUCACCCAUGUAGGAUAUCGUAGUUUCAGGAUCGUGAGAUCA | 260 | 12.3 | – | –

Sequence | apparent Kd [1] [nM] | apparent Kd [2] [nM] | apparent Kd [3] [nM] | apparent Kd [4] [nM]
AGAAACUACGAGAAGGACAUGUGGUCCUUCAGUUACAUGAGGAUCACCCAUGUAGGAUAUAAAAGUUUCAGGAUCGUGAGAUCA | 6.78 | 7.1 | – | –
AGAAACUACGAGAAGGACAUGUGGUCCUUCAGUUACAUGAGGAUCACCCAUGUAGGAUAUCGUAGUUUCAGGAUCGUGAGAUCU | 32.5 | 13 | – | –
AGAAAGAAGCAAGGAUAUUGUAAGGUUAAUGUACAAGAAGGUGCUGUUUAUGUCUCUUAACAUGAGGAUCACCCAUGUAUUGGU | – | – | 52.6 | 44.1
AGAAAUCAUGUAGGAUAUGCAUGGCGAAGCUACGCAGAAGGACAUGAGGAUCACCCAUGUUAUAGCGUCCGAGAAAGGAUGCAA | 27.9 | 187 | – | –
AGAAGAACAUGAGGAUCACCCAUGUUCCUGCUGCUCCACAGACAGGAUAUGGGUGUCGUCGACAAUCAGAAGGGUUCGCGGAGC | – | – | 34.9 | 27.5
AGACGGAGCAGAGGAUAUACAUGAGGAUCACCCAUGUAAGAUCUCCAGGAAACUGGAGAUCAAAUGUAGAAGGCUGCUCCGUCA | 17.8 | 55.8 | – | –
AGAGAGAGCACAGGAUAUCCGCACACAUGCAGCGGAGAAGGGUGACCUUUUUGCACAUGAGGAUCACCCAUGUCCAGCACCACG | – | – | 25.7 | 13.3
AGAGCCUCGUGAGGAUAUACAUGAGGAUCACCCAUGUAAUAAAGUGAACGGAGGAAACUCCGAAUGUAGAAGGCACGAGGCUCA | 44.5 | 391 | – | –
AGAUACAACCAGAAGGACAUGAGGAUCACCCAUGUAGGAUAUGGGUUACACGUUCCUGGGAAUUGUAACGACGCUACGAAGAGU | – | – | 126 | 12.8
AGAUCACAUGAGGAUCACCCAUGUCAGGAUAUGAUACUAUGUACUUCGGUACAUAGUAUCAGAAGGGACUUAAA | 101 | 283 | – | –
AGAUCACAUGAGGAUCACCCAUGUGAGGAUAUGAUACUAUGUACUUCGGUACAUAGUAUCAGAAGGCAUGUGGA | 56.7 | 109 | – | –
AGAUCCUGAGUCAGGAUAUAGAGGCGGUAGCCUGGCUAGAAGGGACAUGAGGAUCACCCAUGUGGGUUCGAGCC | 17.7 | 31.3 | – | –
AGAUGUGAACAUGAGGAUCACCCAUGUGACUAGGUUUAUUUCAGAAGGCAUUUAUAGAGAUUAUAUGAGGAUAUGAAGUUUUAA | – | – | 12.4 | 6.45
AGCAGACGAGGAUAUAGAUUUGUUAACAUGAGGAUCACCCAUGUGAUCGAUUAAUCAUAUUUAGAAGGUGUCUGCU | 37.7 | 154 | – | –
AGCCCGGGAGGAUAUCCAAUAUAUGACAUGAGGAUCACCCAUGUUUCCACUCGUACCUCCGGAGAAGGCCCGGCGA | 19.7 | 19.4 | – | –
AGCCUACAUGAGGAUCACCCAUGUCAGGAUAUCUCGCGGCGUGUCAAGUUCACACUGCAGAGAAGGGACUCGGG | 58.1 | 66.9 | – | –
AGCGAGGUAGGAUAUACAUGAGGAUCACCCAUGUGCUUGCAUGGCGUGGAACGUCGAGGUAGAAGGGCCGCGCC | 24.2 | 35.7 | – | –
AGCUACGUUUCGUAGCAGCUAGGUGAGGAUAUCCACUCAACAUGAGGAUCACCCAUGUAAACAUGGGAGAAGGCGCCUAGAAAG | – | – | 63.4 | 9.63
